Results: ChEMBL document CHEMBL1123264, “Conformationally restricted congeners of hypotensive and platelet aggregation inhibitors: 6-aryl-5-methyl-4,5-dihydro-3(2H)-pyridazinones derived from 5H-indeno[1,2-c]pyridazine” (J Med Chem, 1986)
The source made the active and inactive calls. No cut-off for these calls is given here.

Columns and labels:
[1] = species: Rattus norvegicus; experiment: Compound was evaluated for its antiulcer activity in rat; assay type: functional
Procedure, shortened: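 Male Sprague-Dawley rats, 180–250 g, 8/group, fasted 24 h with water. Compound by gavage right after indomethacin 15 mg/kg ip. Stomachs examined 5 h later under a 10× microscope; lesion number and severity scored on an arbitrary scale. ED50 is the dose reducing lesions by 50%.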

[2] = (§1) Relative activity with respect to the dihydralazine was determined; assay type: functional
Procedure, shortened: (§2)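 SH rats, fasted, given a single oral dose of 12.5 mg/kg in 1% methylcellulose by gavage. Tail-cuff systolic pressure read hourly; area under the curve taken over 0–6 h. Dihydralazine was the reference; relative activity is AUC(dihydralazine)/AUC(compound), and a smaller AUC means higher activity.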

[3] = species: Cavia porcellus; experiment: Compound was tested in vitro for antiaggregation induced by thrombin at 0.625 IU/mL in guinea pig PRP after 2 min; assay type: functional
Procedure, shortened: (§3)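 Born method. Citrated (3.8%, 1:10) aortic blood from fasted male guinea pigs under pentobarbital, centrifuged to give platelet-rich plasma. Incubated 10 min at room temperature with compound at 66 μM. Aggregation triggered by ADP, equine tendon collagen or thrombin. Result is % inhibition vs controls, mean of five experiments; thrombin values read at 2 or 4 min.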

[4] = species: Mus musculus; experiment: In vitro antithrombotic activity in mouse; assay type: functional; details: in the assay text read “In vivo” for “In vitro”
Procedure, shortened: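 Male Swiss mice, 20–30 g, 10/group. Oral dose in 1% hydroxymethylcellulose, equimolar to ASA 20 mg/kg. At 1 h, iv tail injection of collagen (200 μg/mL) plus adrenaline (200 μM), 10 mL/kg, after warming at 27 °C. Death or hind-limb paralysis over 15 min counted; % protection = (Nc−Nt)/Nc×100.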

[5] = (§4) Area under curve was determined for 0-6 hr duration using dihydralazine as reference drug for the peak blood pressure; assay type: ADME; design: concentration or dose not given beside the values; procedure, shortened: as §2
[6] = species: Cavia porcellus; experiment: In vitro inhibition of platelet aggregation induced by 0.5 uM ADP (irreversible activity) was determined in guinea pig PRP; assay type: functional; procedure, shortened: as §3
[7] = tested on: Rattus norvegicus; experiment: Compound was evaluated for its antiinflammatory activity in rat by Carrageenan paw edema test; assay type: functional
Procedure, shortened: (§5)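 Male Sprague-Dawley rats, 130–150 g, fasted 18 h, 8/group. Compound in 1% carboxymethylcellulose by gavage; 1 h later 0.1 mL 1% carrageenin injected into the right hind paw. Paw volume measured by plethysmometer at 0, 1 and 3 h. Inhibition at 3 h vs vehicle controls; ED50 is the dose giving 50% inhibition.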

[8] = species: Cavia porcellus; experiment: Compound was tested in vitro for antiaggregation induced by thrombin at 0.625 IU/mL in guinea pig PRP after 4 min; assay type: functional; procedure, shortened: as §3
[9] = species: Rattus norvegicus; experiment: Dose that lowers blood pressure by 25 mm Hg was determined in spontaneous hypertensive rats (SHR); assay type: functional
Procedure, shortened: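 Conscious SH rats, 150–200 g, fasted 12 h, warmed at 33 °C for 30 min before tail-cuff plethysmography of systolic pressure. Suspension in 1% methylcellulose by gavage at 1.56, 3.125, 6.25, 12.5 and 25 mg/kg, 6 rats/dose, read hourly for 6 h. ED25 is the dose lowering pressure by 25 mmHg at peak, taken from log dose-response curves.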

[10] = species: Cavia porcellus; experiment: Compound was tested in vitro for antiaggregation induced by 0.5 uM ADP in guinea pig PRP; assay type: functional; procedure, shortened: as §3
[11] = species: Cavia porcellus; experiment: Compound was tested in vitro for antiaggregation induced by collagen (0.8 ug/mL) in guinea pig PRP; assay type: functional; procedure, shortened: as §3
[12] = Compound was tested for its lethality in vivo in mouse; assay type: ADME, organism-based
[13] = (§6) relative activity with respect to the dihydralazine was determined; assay type: functional; procedure, shortened: as §2
[14] = species: Rattus norvegicus; experiment: as §4; assay type: functional, organism-based; procedure, shortened: as §2
[15] = species: Rattus norvegicus; experiment: Compound was tested for antihypertensive activity in normotensive rats and the dose that lowered by 25 mmHg of the blood pressure was determined; assay type: functional
Procedure, shortened: (§7)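 Unanesthetized male Sprague-Dawley rats, 150–200 g, fasted 12 h, warmed at 33 °C for 30 min. Oral dosing at 6.25, 12.5 and 25 mg/kg; dihydralazine 0.78–6.25 mg/kg po. Tail-cuff systolic pressure read hourly for 6 h, 6 rats/dose. ED25 is the dose lowering pressure by 25 mmHg at peak, taken from log dose-response curves.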

[16] = species: Rattus norvegicus; experiment: as §6; assay type: functional; procedure, shortened: as §2
[17] = tested on: Rattus norvegicus; experiment: Compound was evaluated for its antiinflammatory activity in rat by Carrageenan paw edema test; Inactive; assay type: functional, organism-based; procedure, shortened: as §5
[18] = species: Cavia porcellus; experiment: Compound was tested in vitro for its antiaggregation induced by thrombin at 0.625 IU/mL in guinea pig PRP after 4 min; assay type: functional; procedure, shortened: as §3
[19] = species: Rattus norvegicus; experiment: as §1; assay type: functional; procedure, shortened: as §2
[20] = species: Rattus norvegicus; experiment: Antihypertensive activity in normotensive rats; assay type: functional; procedure, shortened: as §7

Compound	ED50 [1] [mg/kg]	Activity [2]	Activity [3]	Activity [4]	AUC units [5]	Activity [6]	ED50 [7] [mg/kg]	Activity [8]	ED25 [9] [mg/kg]	Activity [10]	Activity [11]	LD50 [12] [mg/kg]	Activity [13]	AUC units [14]	ED25 [15] [mg/kg]	Activity [16]	ED50 [17]	Activity [18]	Activity [19]	ED25 [20] [mg/kg]
CC(Cl)C(=O)Nc1ccc2c(c1)CC1CC(=O)NN=C21 (stereo not drawn)	0.3	0.66	84	62	27140	40	155	83	10	48	60	1000	–	–	–	–	–	–	–	–
N/N=c1\[nH][nH]/c(=N\N)c2ccccc12 [DIHYDRALAZINE]	–	–	–	–	–	–	–	–	0.72	–	–	–	1	17900	3.12	–	–	–	–	–
CC(=O)Nc1ccc2c(c1)CC1CC(=O)N(C)N=C21 (stereo not drawn)	–	–	5	50	31960	23	–	–	15	4	40	1000	–	–	–	0.6	inactive	37	–	–
Nc1ccc2c(c1)CC1CC(=O)NN=C21 (stereo not drawn)	100	–	44	87	24350	66	40.8	34	2.6	31	58	308	–	–	–	–	–	–	0.74	–
CC(=O)Nc1ccc2c(c1)CC1CC(=O)NN=C21 (stereo not drawn)	0.3	–	95	100	17560	81	160	100	2.6	45	73	1000	–	–	–	–	–	–	1.02	25
CN1N=C2c3ccc(N)cc3CC2CC1=O (stereo not drawn)	–	–	36	58	36740	33	–	37	15.5	7	26	750	–	–	–	–	inactive	–	0.49	–
